# What was measured:
# Assay type in all cases: functional
# SK-MEL-28 = assay: Cytotoxicity against human SK-MEL-28 cells assessed as cell growth at 10 uM after 48 hrs by sulforhodamine B assay relative to control; conditions: SK-MEL-28, 48 h, read-out: Activity
# Outline: (§1)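 Compounds went through the NCI 60 cell-line screen, whose current protocol tests first at a single dose.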
# A549 [1] = assay: Cytotoxicity against human A549/ATCC cells assessed as cell growth at 10 uM after 48 hrs by sulforhodamine B assay relative to control; conditions: A549, 48 h, read-out: Activity; outline: as §1
# OVCAR-3 = assay: Cytotoxicity against human OVCAR3 cells assessed as cell growth at 10 uM after 48 hrs by sulforhodamine B assay relative to control; conditions: OVCAR-3, 48 h, read-out: Activity; outline: as §1
# K562 = assay: Cytotoxicity against human K562 cells assessed as cell growth at 10 uM after 48 hrs by sulforhodamine B assay relative to control; conditions: K562, 48 h, read-out: Activity; outline: as §1
# [2] = Cytotoxicity against human Hs 578T cells assessed as cell growth at 10 uM after 48 hrs by sulforhodamine B assay relative to control; conditions: read-out: Activity; outline: as §1
# UACC-62 = assay: Cytotoxicity against human UACC62 cells assessed as cell growth at 10 uM after 48 hrs by sulforhodamine B assay relative to control; conditions: UACC-62, 48 h, read-out: Activity
# NCI/ADR-RES = assay: Cytotoxicity against human NCI/ADR-RES cells assessed as cell growth at 10 uM after 48 hrs by sulforhodamine B assay relative to control; conditions: read-out: Activity; outline: as §1
# MDA-MB-435 = assay: Cytotoxicity against human MDA-MB-435 cells assessed as cell growth at 10 uM after 48 hrs by sulforhodamine B assay relative to control; conditions: MDA-MB-435, 48 h, read-out: Activity; outline: as §1
# COLO 205 = assay: Cytotoxicity against human COLO205 cells assessed as cell growth at 10 uM after 48 hrs by sulforhodamine B assay relative to control; conditions: COLO 205, 48 h, read-out: Activity; outline: as §1
# HCT-15 = assay: Cytotoxicity against human HCT15 cells assessed as cell growth at 10 uM after 48 hrs by sulforhodamine B assay relative to control; conditions: HCT-15, 48 h, read-out: Activity; outline: as §1
# HL-60(TB) = assay: Cytotoxicity against human HL-60(TB) cells assessed as cell growth at 10 uM after 48 hrs by sulforhodamine B assay relative to control; conditions: HL-60, 48 h, read-out: Activity
# Outline: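 Tested in the NCI 60 cell-line screen, where the current protocol starts with testing at a single dose.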
# M14 = assay: Cytotoxicity against human M14 cells assessed as cell growth at 10 uM after 48 hrs by sulforhodamine B assay relative to control; conditions: M14, 48 h, read-out: Activity; outline: as §1
# OVCAR-4 = assay: Cytotoxicity against human OVCAR4 cells assessed as cell growth at 10 uM after 48 hrs by sulforhodamine B assay relative to control; conditions: OVCAR-4, 48 h, read-out: Activity; outline: as §1
# T47D = assay: Cytotoxicity against human T47D cells assessed as cell growth at 10 uM after 48 hrs by sulforhodamine B assay relative to control; conditions: read-out: Activity
# BT-549 = assay: Cytotoxicity against human BT549 cells assessed as cell growth at 10 uM after 48 hrs by sulforhodamine B assay relative to control; conditions: BT-549, 48 h, read-out: Activity; outline: as §1
# HOP-62 = assay: Cytotoxicity against human HOP62 cells assessed as cell growth at 10 uM after 48 hrs by sulforhodamine B assay relative to control; conditions: HOP-62, 48 h, read-out: Activity; outline: as §1
# MOLT-4 = assay: Cytotoxicity against human MOLT4 cells assessed as cell growth at 10 uM after 48 hrs by sulforhodamine B assay relative to control; conditions: MOLT-4, 48 h, read-out: Activity; outline: as §1
# NCI-H23 = assay: Cytotoxicity against human NCI-H23 cells assessed as cell growth at 10 uM after 48 hrs by sulforhodamine B assay relative to control; conditions: NCI-H23, 48 h, read-out: Activity; outline: as §1
# MCF7 = assay: Cytotoxicity against human MCF7 cells assessed as cell growth at 10 uM after 48 hrs by sulforhodamine B assay relative to control; conditions: MCF7, 48 h, read-out: Activity; outline: as §1
# TK-10 = assay: Cytotoxicity against human TK10 cells assessed as cell growth at 10 uM after 48 hrs by sulforhodamine B assay relative to control; conditions: TK-10, 48 h, read-out: Activity
# Malme-3M = assay: Cytotoxicity against human MALME-3M cells assessed as cell growth at 10 uM after 48 hrs by sulforhodamine B assay relative to control; conditions: read-out: Activity; outline: as §1
# A549 [3] = assay: Ratio of GI50 for human A549 cells to GI50 for human SF295 cells after 48 hrs by sulforhodamine B assay
structure (smiles),measurement,setting,value
COCc1cc(/C=C/c2cc(O)c(C/C=C(\C)CCC=C(C)C)c(OC)c2)cc2c1O[C@]1(C)CC[C@@H](O)C(C)(C)[C@H]1C2,growth at 10 µM,SK-MEL-28,118%
same,growth at 10 µM,A549 [1],104%
same,growth at 10 µM,OVCAR-3,94.8%
same,growth at 10 µM,K562,72%
same,growth at 10 µM,[2],82.8%
same,growth at 10 µM,UACC-62,90.7%
same,growth at 10 µM,NCI/ADR-RES,100%
same,growth at 10 µM,MDA-MB-435,120%
same,growth at 10 µM,COLO 205,130%
same,growth at 10 µM,HCT-15,84.2%
same,growth at 10 µM,HL-60(TB),78.2%
same,growth at 10 µM,M14,117%
same,growth at 10 µM,OVCAR-4,108%
same,growth at 10 µM,T47D,106%
same,growth at 10 µM,BT-549,193%
same,growth at 10 µM,HOP-62,127%
same,growth at 10 µM,MOLT-4,70.4%
same,growth at 10 µM,NCI-H23,100%
same,growth at 10 µM,MCF7,103%
COc1cc(/C=C/c2cc(Br)c3c(c2)C[C@@H]2C(C)(C)[C@H](O)CC[C@@]2(C)O3)cc(O)c1C/C=C(\C)CCC=C(C)C,growth at 10 µM,SK-MEL-28,106%
same,growth at 10 µM,A549 [1],94.7%
same,growth at 10 µM,TK-10,113%
same,growth at 10 µM,OVCAR-3,88.2%
same,growth at 10 µM,K562,79.9%
same,growth at 10 µM,[2],64.3%
same,growth at 10 µM,UACC-62,104%
same,growth at 10 µM,NCI/ADR-RES,105%
same,growth at 10 µM,MDA-MB-435,109%
same,growth at 10 µM,COLO 205,126%
same,growth at 10 µM,HCT-15,96.1%
same,growth at 10 µM,HL-60(TB),69.7%
same,growth at 10 µM,M14,107%
same,growth at 10 µM,OVCAR-4,110%
same,growth at 10 µM,T47D,109%
same,growth at 10 µM,BT-549,108%
same,growth at 10 µM,Malme-3M,115%
same,growth at 10 µM,HOP-62,113%
same,growth at 10 µM,MOLT-4,74.1%
same,growth at 10 µM,NCI-H23,103%
same,growth at 10 µM,MCF7,102%
COc1cc(/C=C/c2cc(O)c3c(c2)C[C@@H]2C(C)(C)[C@H](O)CC[C@@]2(C)O3)cc(O)c1C/C=C(\C)CCC=C(C)C,RatioGI50,A549 [3],>30
COc1cc(/C=C/c2cc3c(c(OC)c2)O[C@]2(C)CC[C@@H](O)C(C)(C)[C@H]2C3)cc(O)c1C/C=C(\C)CCC=C(C)C,RatioGI50,A549 [3],13
